Data on 1 molecule can be found in ChEMBL document CHEMBL1212820, “Novel hinge binder improves activity and pharmacokinetic properties of BRAF inhibitors” (J Med Chem, 2010).

The nature of data set [1]: Selectivity index, ratio of GI50 for human WM1361 cells to GI50 for human WM266.4 cells. The data set is classed as functional. The essentials: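 GI50 values from the SRB proliferation assay, expressed relative to the GI50 in WM266.4 (BRAF mutant) cells.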
Data set [2] is described as follows: Growth inhibition of human WM1361 cells expressing NRAS mutant after 5 days by SRB assay. The settings on record: WM1361, 120 h. Format: functional. A digest of the protocol:
(§1)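 Antiproliferative SRB assay in WM266.4 (BRAF mutant), WM1361 (NRAS mutant) and D24 (BRAF/NRAS wild-type) melanoma cells, with GI50 derived from the assay.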
For orientation: The SRB assay estimates cell density from bound dye.

A short description of data set [3]: Growth inhibition of D24 after 5 days by SRB assay. Format: functional. A digest of the protocol:
as §1

Data set [4] addresses T1, Serine/threonine-protein kinase B-raf (Homo sapiens, UniProt P15056, V600E). The data set can be described thus: Inhibition of B-Raf V600E mutant. A digest of the protocol:
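Enzymatic IC50 determined in vitro against purified V600E BRAF.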

The target of data set [5] is T1, Serine/threonine-protein kinase B-raf. As to the kind of experiment: Inhibition of BRAF V600E mutant-mediated ERK phosphorylation in human WM266.4 cells. The data set is classed as cell-based. The essentials: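 Cellular IC50 for inhibition of phosphoERK formation.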
Data set [6] is described as follows: Growth inhibition of human WM266.4 cells expressing BRAF V600E mutant after 5 days by SRB assay. Format: functional. The settings on record: WM 266-4, 120 h. A digest of the protocol: as §1
A short description of data set [7]: Cmax in BALB/cAnNCrl mouse at 10 mg/kg, po. The settings on record: in vivo.
Data set [8] is described as follows: Tmax in BALB/cAnNCrl mouse at 10 mg/kg, po. Conditions: in vivo.
Data set [9] is described as follows: Half life in BALB/cAnNCrl mouse at 10 mg/kg, po. The settings on record: in vivo.
Data set [10] in a line: Oral bioavailability in BALB/cAnNCrl mouse at 10 mg/kg. The settings on record: in vivo.
Data set [11] can be described thus: Ratio of Cmax in BALB/cAnNCrl mouse to GI50 for human WM266.4 cells.
The nature of data set [12]: Selectivity index, ratio of GI50 for human WM1361 cells to GI50 for human WM266.4.

T1 sequence (P15056 2-766 V600E limits assumed): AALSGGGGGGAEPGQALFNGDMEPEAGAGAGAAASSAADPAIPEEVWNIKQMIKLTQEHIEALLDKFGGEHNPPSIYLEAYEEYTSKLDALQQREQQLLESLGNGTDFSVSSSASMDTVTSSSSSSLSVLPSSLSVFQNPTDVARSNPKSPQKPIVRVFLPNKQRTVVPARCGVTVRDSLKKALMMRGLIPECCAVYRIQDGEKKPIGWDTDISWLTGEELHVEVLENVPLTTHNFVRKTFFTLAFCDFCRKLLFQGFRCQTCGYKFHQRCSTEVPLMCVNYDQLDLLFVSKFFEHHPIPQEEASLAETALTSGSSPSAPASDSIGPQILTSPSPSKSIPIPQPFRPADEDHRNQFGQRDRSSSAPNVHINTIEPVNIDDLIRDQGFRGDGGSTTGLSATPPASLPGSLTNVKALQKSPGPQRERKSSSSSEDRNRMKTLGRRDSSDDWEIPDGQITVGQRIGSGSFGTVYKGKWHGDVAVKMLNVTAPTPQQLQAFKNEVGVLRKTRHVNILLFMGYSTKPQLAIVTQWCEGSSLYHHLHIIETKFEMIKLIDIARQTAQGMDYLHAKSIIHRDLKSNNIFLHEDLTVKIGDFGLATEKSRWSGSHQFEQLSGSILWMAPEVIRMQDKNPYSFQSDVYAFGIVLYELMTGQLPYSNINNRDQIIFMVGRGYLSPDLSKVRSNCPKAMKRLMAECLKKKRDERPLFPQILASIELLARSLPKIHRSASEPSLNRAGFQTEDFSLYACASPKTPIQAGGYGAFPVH

For the molecule `Cc1ccc(-n2nc(C(C)(C)C)cc2NC(=O)Nc2cccc(Oc3ccnc4[nH]c(=O)cnc34)c2)cc1`, the RatioGI50 in data set [1] amounted to 60; in data set [12] it was 130. The GI50 in data set [2] is 12000 nM; in [3] it was 26000 nM; in [6], 190 nM. In addition, the results for the IC50 in [4] and in [5] were 87 nM and 274 nM, respectively. The same molecule had a Cmax in [7] of 27 µM. Further, the Tmax in [8] is 0.5 h. This molecule showed a half-life in data set [9] of 4 h. This molecule also displayed a bioavailability in data set [10] of 27%. Further, in data set [11], the Ratio is 142.

The term GI50 denotes the concentration that inhibits growth by half. The low end stands for more potent growth inhibition, the high end for less potent growth inhibition. As a reminder, the IC50 is the concentration that gives 50% inhibition. A higher IC50 goes with weaker potency in that assay. The Cmax is the maximum level reached in the sampled fluid or tissue. As usually defined, the Tmax is the time at which the peak concentration occurs. Broadly, the half-life is the time in which the quantity being followed falls by half. High values mean slow loss, low ones fast loss. For orientation: bioavailability means the share of a dose that reaches the circulation, judged against a reference dose that is usually intravenous. Lower therefore signals little systemic uptake.
